Experimental data from ChEMBL document CHEMBL4715695, “Adamantyl-tethered-biphenylic compounds induce apoptosis in cancer cells by targeting Bcl homologs” (Bioorg Med Chem Lett, 2016).
Active and inactive are the calls of the source. The rule behind the calls is not given here.

Key:
HepG2 [1] = experiment: Cytotoxicity against human HepG2 cells assessed as reduction in cell viability measured upto 72 hrs by MTT assay; format: functional, cell-based; conditions: for IC50: HepG2, 72 h
Procedure, shortened: (§1)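 HCC cells plated at 2.5 × 10^4/mL in triplicate and exposed to a range of compound concentrations. Proliferation was read by MTT at 24, 48 and 72 h.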

L02 = experiment: Cytotoxicity against human L02 cells assessed as reduction in cell viability measured upto 72 hrs by MTT assay; format: cell-based; conditions: l02, 72 h
HepG2 [2] = experiment: Induction of apoptosis in human HepG2 cells assessed as upregulation of Bcl-2 expression measured upto 48 hrs by Western blot analysis; format: functional, cell-based; conditions: time hrs <=48, in the assay text read “downregulation” for “upregulation”, TDE = time-dependent effect
Procedure, shortened: (§2)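 HepG2 cells were exposed to compound and harvested at 0, 12, 18, 24 and 48 h. Bcl-2 and Bcl-xL levels were detected by western blot, with β-actin as loading control.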

MDA-MB-231 [3] = experiment: Induction of apoptosis in human MBA-MB-231 cells assessed as upregulation of Bcl-2 expression measured upto 48 hrs by Western blot analysis; format: functional, cell-based; conditions: time hrs <=48, TDE = time-dependent effect, in the assay text read “downregulation” for “upregulation”
Procedure, shortened: (§3)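 Bcl-2 and Bcl-xL levels in MDA-MB-231 cells after compound treatment were assessed by western blot, with β-actin as loading control.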

HepG2 [4] = experiment: Induction of apoptosis in human HepG2 cells assessed as increase in PARP cleavage measured upto 48 hrs by Western blot analysis; format: functional, cell-based; conditions: time hrs <=48, TDE = time-dependent effect
Procedure, shortened: (§4)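 Lysates of compound-treated HepG2 cells were immunoblotted for procaspase-3, PARP, survivin and cyclin D1. Full-length PARP is 116 kDa; cleavage yields 85 and 24 kDa fragments.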

HepG2 [5] = experiment: Induction of apoptosis in human HepG2 cells assessed as decrease in full length PARP measured upto 48 hrs by Western blot analysis; format: functional, cell-based; conditions: time hrs <=48, TDE = time-dependent effect; procedure, shortened: as §4
HepG2 [6] = experiment: Induction of apoptosis in human HepG2 cells assessed as decrease in cyclin-D1 measured upto 48 hrs by Western blot analysis; format: functional, cell-based; conditions: time hrs <=48; procedure, shortened: as §4
HepG2 [7] = experiment: Induction of apoptosis in human HepG2 cells assessed as decrease in survivin measured upto 48 hrs by Western blot analysis; format: functional, cell-based; conditions: time hrs <=48; procedure, shortened: as §4
HepG2 [8] = experiment: Induction of apoptosis in human HepG2 cells assessed as increase in pro-caspase 3 activation measured upto 48 hrs by Western blot analysis; format: functional, cell-based; conditions: time hrs <=48, TDE = time-dependent effect; procedure, shortened: as §4
HepG2 [9] = experiment: Induction of apoptosis in human HepG2 cells assessed as upregulation of Bcl-xl expression measured upto 48 hrs by Western blot analysis; format: functional, cell-based; conditions: time hrs <=48, in the assay text read “downregulation” for “upregulation”, TDE = time-dependent effect; procedure, shortened: as §2
MDA-MB-231 [10] = experiment: Induction of apoptosis in human MBA-MB-231 cells assessed as upregulation of Bcl-xl expression measured upto 48 hrs by Western blot analysis; format: functional, cell-based; conditions: time hrs <=48, in the assay text read “downregulation” for “upregulation”; procedure, shortened: as §3
HepG2 [11] = experiment: Induction of cell cycle arrest in human HepG2 cells assessed as increase in accumulation of SubG1 phase incubated for 48 hrs by propidium iodide staining based flow cytometry analysis; format: functional; conditions: dose 10-40 µM
Procedure, shortened: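 HepG2 cells were treated at 0, 10, 20 and 40 µM for 48 h, then ethanol-fixed and stained with propidium iodide. Cell cycle distribution, including the subG1 fraction, was analysed by flow cytometry.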

HepG2 [12] = experiment: Antiproliferative activity in human HepG2 cells transfected with Bcl2 siRNA assessed as reduction in cell growth at 10 to 50 uM incubated for 24 hrs by MTT assay; format: functional, cell-based; conditions: dose 10-50 µM
Procedure, shortened: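 HepG2 cells were transfected with Bcl-2 siRNA, with control siRNA-transfected cells as the comparator. Cells were then exposed to graded compound doses, and proliferation was measured by MTT.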

Huh-7 = experiment: Cytotoxicity against human HuH-7 cells assessed as reduction in cell viability measured upto 72 hrs by MTT assay; format: functional, cell-based; conditions: dose 10-50 µM, time hrs <=72; procedure, shortened: as §1
Hep 3B2 = experiment: Cytotoxicity against human Hep3B cells assessed as reduction in cell viability measured upto 72 hrs by MTT assay; format: functional, cell-based; conditions: dose 10-50 µM, time hrs <=72; procedure, shortened: as §1

SMILES | IC50 (HepG2 [1]) [µM] | Activity (L02) | other results
COc1ccc(C2=Cc3ccccc3C2)cc1C12CC3CC(CC(C3)C1)C2 | 6.9 | Toxic | 
COc1ccc(-c2ccccc2C)cc1C12CC3CC(CC(C3)C1)C2 | 49.1 | Non-Toxic | 
COc1ccc(-c2cccc(O)c2)cc1C12CC3CC(CC(C3)C1)C2 | 26.1 | Non-Toxic | Activity (HepG2 [2]): Tde; Activity (MDA-MB-231 [3]): Tde; Activity (HepG2 [4]): Tde; Activity (HepG2 [5]): Tde; Activity (HepG2 [6]): Active; Activity (HepG2 [7]): Active; Activity (HepG2 [8]): Tde; Activity (HepG2 [9]): Tde; Activity (MDA-MB-231 [10]): Active; Activity (HepG2 [11]): Dose-dependent effect; inhibition (HepG2 [12]): inactive
COc1cccc(-c2ccc(OC)c(C34CC5CC(CC(C5)C3)C4)c2)c1 | > 50 | Non-Toxic | 
COc1ccc(-c2ccccc2)cc1C12CC3CC(CC(C3)C1)C2 | > 50 | Non-Toxic | 
COc1ccc(-c2ccccc2C#N)cc1C12CC3CC(CC(C3)C1)C2 | > 50 | Non-Toxic | 
COc1ccc(-c2cccc3ccccc23)cc1C12CC3CC(CC(C3)C1)C2 | 46.2 | Non-Toxic | 
COc1ccc(-c2ccccc2F)cc1C12CC3CC(CC(C3)C1)C2 | > 50 | Non-Toxic | 
COc1ccc(-c2ccccc2Cl)cc1C12CC3CC(CC(C3)C1)C2 | 21.9 | Toxic | 
CC1(C)CCC(c2ccc(Cl)cc2)=C(CN2CCN(c3ccc(C(=O)NS(=O)(=O)c4ccc(N[C@H](CCN5CCOCC5)CSc5ccccc5)c(S(=O)(=O)C(F)(F)F)c4)cc3)CC2)C1 |  |  | Activity (HepG2 [1]; time hrs <=72): Dose-dependent effect; Activity (Huh-7): Dose-dependent effect; Activity (Hep 3B2): Dose-dependent effect
COc1ccc(-c2c(F)cc(F)c(OC)c2F)cc1C12CC3CC(CC(C3)C1)C2 | > 50 | Non-Toxic | 
COc1ccc(-c2ccc(C(=O)N3CCCCC3)cc2)cc1C12CC3CC(CC(C3)C1)C2 | > 50 | Non-Toxic | 
COc1ccc(-c2cccc(Cl)c2)cc1C12CC3CC(CC(C3)C1)C2 |  | Non-Toxic | 
COc1ccc(-c2ccc(C(F)(F)F)cc2)cc1C12CC3CC(CC(C3)C1)C2 | > 50 | Non-Toxic | 
COc1ccc(-c2ccc(Cl)c(C(F)(F)F)c2)cc1C12CC3CC(CC(C3)C1)C2 | > 50 | Non-Toxic | 
